Measured values reported in ChEMBL document CHEMBL1135769, “Design, synthesis, and biological evaluation of aryloxyethyl thiocyanate derivatives against Trypanosoma cruzi” (J Med Chem, 2002).

Experiments:
[1] = test system: Trypanosoma cruzi; assay: Antiproliferative activity against epimastigote form of Trypanosoma cruzi; assay type: functional, organism-based
Procedure, shortened: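 Y-strain epimastigotes grown at 28 °C in brain-heart infusion (37 g/L) with hemin chlorohydrate (20 mg/L) and 10% newborn calf serum. Inoculum was (2-3) × 10^6 cells/mL. Compounds were tested at 1, 10, 50 and 100 µg/mL, each in quadruplicate, with at most 1% ethanol. Growth was read as A600. Percent inhibition came from the absorbance change from start to end versus controls, and IC50 was estimated by linear and polynomial regression.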

[2] = test system: Trypanosoma cruzi; assay: Inhibition of growth of uM; assay type: functional
Procedure, shortened: (§1)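 Epimastigotes (Y strain) were cultured at 28 °C in brain-heart infusion medium with hemin and 10% newborn calf serum, starting at (2-3) × 10^6 cells/mL, with at most 1% ethanol vehicle. Culture density was followed by absorbance at 600 nm. Percent growth inhibition = 100 − (ΔA drug-treated × 100 / ΔA control), where ΔA is the change from start to end of the experiment.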

[3] = test system: Trypanosoma cruzi; assay: Antiparasitic activity against amastigote form of Trypanosoma cruzi
[4] = test system: Trypanosoma cruzi; assay: (§2) Percent Inhibition of growth of uM; assay type: functional; procedure, shortened: as §1
[5] = test system: Trypanosoma cruzi; assay: Percent Inhibition of multiplication of Trypanosoma cruzi; assay type: functional
Procedure, shortened: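 Intracellular assay in L6E9 myoblasts irradiated with 2000 rad, seeded at 1.2 × 10^7 cells/flask in DMEM with 20% FCS and held 24 h at 35 °C. Cells infected 2 h with 5 × 10^7 Y-strain trypomastigotes/flask, then washed. Drugs added at several concentrations with 1.0 µCi [5,6-3H]uracil for 72 h. Percent inhibition of uracil uptake from mean cpm versus infected untreated cells. Host-cell toxicity checked by phase-contrast microscopy.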

[6] = test system: Trypanosoma cruzi; assay: Inhibition against Trypanosoma cruzi at a concentration of 70 uM; assay type: functional; procedure, shortened: as §1
[7] = test system: Trypanosoma cruzi; assay: as §2; assay type: functional; remark: listed apart in the source
Procedure, shortened: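 Y-strain T. cruzi epimastigotes grown at 28 °C in brain-heart infusion (37 g/L) with hemin (20 mg/L) and 10% newborn calf serum. Start inoculum (2-3) × 10^6 cells/mL. Four concentrations (1, 10, 50, 100 µg/mL), each in quadruplicate, with at most 1% ethanol. Growth read as A600 at start and end; percent inhibition taken against untreated cultures. IC50 estimated by linear and polynomial regression.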

[8] = test system: Trypanosoma cruzi; assay: Inhibitory activity towards Trypanosoma cruzi

IC50 [1] [µM] | Structure (SMILES) | other results
> 70 | Cc1ccccc1OCCOC1CCCCO1 (stereo not drawn) | 
12.1 | Cc1ccc(OCCSC#N)cc1 | 
> 70 | Clc1ccccc1OCCOC1CCCCO1 (stereo not drawn) | Inhibition [2]: 22%
32.2 | S=C(NCCOc1ccc(Oc2ccccc2)cc1)SCc1ccccc1 | IC50 [3]: > 70 µM
> 70 | Cc1cccc(C)c1OCCOC1CCCCO1 (stereo not drawn) | 
> 100 | CSCCOc1ccc(Oc2ccccc2)cc1 | Inhibition [2]: 18%
45.6 | CS/C(S)=N/CCOc1ccc(Oc2ccccc2)cc1 | IC50 [3]: 27.4 µM
> 60 | c1ccc(CSCCOc2ccc(Oc3ccccc3)cc2)cc1 | Inhibition [2]: 41%
18.5 | N#CSCCOc1ccccc1I | IC50 [3]: > 70 µM
19.3 | Cc1cc(C)cc(OCCSC#N)c1 | 
7.7 | N#CSCCOc1ccc([S+]([O-])c2ccccc2)cc1 (stereo not drawn) | IC50 [3]: 58.8 µM
33.3 | C=CCSC(=S)NCCOc1ccc(Oc2ccccc2)cc1 | IC50 [3]: > 70 µM
> 70 | O=C=NCCOc1ccc(Oc2ccccc2)cc1 | Inhibition [4]: 28%
> 70 | [N-]=[N+]=NCC(O)COc1ccc(Oc2ccccc2)cc1 (stereo not drawn) | 
> 60 | Ic1ccccc1OCCOC1CCCCO1 (stereo not drawn) | Inhibition [2]: 20%
4.7 | Cc1ccc(S(=O)(=O)c2cc(Oc3ccccc3)ccc2OCCSC#N)cc1 | 
> 60 | C=CCc1cc(Oc2ccccc2)ccc1OCCOC1CCCCO1 (stereo not drawn) | 
> 70 | c1ccc(Cn2c3ccccc3c3ccc(OCCOC4CCCCO4)cc32)cc1 (stereo not drawn) | 
> 60 | C/C=C/c1cc(Oc2ccccc2)ccc1OCCOC1CCCCO1 (stereo not drawn) | 
> 70 | O=C(NCCOc1ccc(Oc2ccccc2)cc1)C1CC1 | inhibition at 70 µM [6]: 31%
> 70 | Cc1ccc(C)c(OCCOC2CCCCO2)c1 (stereo not drawn) | Inhibition [2]: 15%

IC50 [1] [µM] | Structure (SMILES) | other results
> 70 | Cc1cc(C)cc(OCCOC2CCCCO2)c1 (stereo not drawn) | 
> 70 | Cc1cccc(OCCOC2CCCCO2)c1C (stereo not drawn) | 
> 70 | [O-][S+](c1ccccc1)c1ccc(OCCOC2CCCCO2)cc1 (stereo not drawn) | 
> 60 | C=CCc1cc(Oc2ccccc2)ccc1OCCSC#N | IC50 [3]: > 70 µM
20.2 | N#CSCCOc1ccccc1Br | 
40.3 | CC(C)(C)/N=C(\S)NCCOc1ccc(Oc2ccccc2)cc1 | 
13.3 | Cc1cccc(C)c1OCCSC#N | IC50 [3]: > 70 µM
14.8 | Cc1cccc(OCCSC#N)c1C | 
14.5 | Cc1ccc(C)c(OCCSC#N)c1 | 
16.8 | N#CSCCOc1ccccc1 | 
18.8 | Cc1ccc(OCCSC#N)c(C)c1 | IC50 [3]: 5 µM
> 70 | Cc1ccc(OCCOC2CCCCO2)cc1 (stereo not drawn) | Inhibition [2]: 11%
15.9 | S=C=NCCOc1ccc(Oc2ccccc2)cc1 | IC50 [3]: 46.7 µM
16.4 | Cc1ccccc1OCCSC#N | 
11.4 | N#CSCCOc1ccccc1Cl | 
62.1 | c1ccc(Oc2ccc(OCCSc3ccccc3)cc2)cc1 | 
31.4 | c1ccc(Nc2ccc(OCCOC3CCCCO3)cc2)cc1 (stereo not drawn) | 
> 70 | Cc1ccc(OCCOC2CCCCO2)c(C)c1 (stereo not drawn) | 
> 70 | Cc1ccc(S(=O)(=O)c2cc(Oc3ccccc3)ccc2OCCOC2CCCCO2)cc1 (stereo not drawn) | 
6.8 | C/C=C/c1cc(Oc2ccccc2)ccc1OCCSC#N | IC50 [3]: 14 µM
 | CC(=O)N1CCN(c2ccc(OCC3COC(Cn4ccnc4)(c4ccc(Cl)cc4Cl)O3)cc2)CC1 (stereo not drawn) [KETOCONAZOLE] | Inhibition [7]: 18%

Structure (SMILES) | IC50 [1] [µM] | other results
c1ccc(Oc2ccc(OCC3CN3)cc2)cc1 (stereo not drawn) | 41.5 | 
N#CSCCOc1ccc2c(c1)[nH]c1ccccc12 | 10.3 | 
N#CSCCOc1ccc(Nc2ccccc2)cc1 | 3.3 | Inhibition [5]: 10%; IC50 [3]: 41.1 µM
C[S@+]([O-])CCCCN=C=S [L-SULFORAPHANE] | 102 | 
C[S+]([O-])CCCCN=C=S (stereo not drawn) [SULFORAPHANE] | > 120 | IC50 [8]: 15 µM
